Experimental data: ChEMBL document CHEMBL3400094, “Synthesis and SAR study of potent and selective PI3Kδ inhibitors” (Bioorg Med Chem Lett, 2015)
pIC50: −log10 of the molar value.

What was measured:
[1] = target: T1, Phosphatidylinositol 4,5-bisphosphate 3-kinase catalytic subunit delta isoform (Homo sapiens, UniProt O00329); test: Inhibition of PI3Kdelta (unknown origin) by biochemical Alphascreen assay
T1 sequence (O00329 whole entry): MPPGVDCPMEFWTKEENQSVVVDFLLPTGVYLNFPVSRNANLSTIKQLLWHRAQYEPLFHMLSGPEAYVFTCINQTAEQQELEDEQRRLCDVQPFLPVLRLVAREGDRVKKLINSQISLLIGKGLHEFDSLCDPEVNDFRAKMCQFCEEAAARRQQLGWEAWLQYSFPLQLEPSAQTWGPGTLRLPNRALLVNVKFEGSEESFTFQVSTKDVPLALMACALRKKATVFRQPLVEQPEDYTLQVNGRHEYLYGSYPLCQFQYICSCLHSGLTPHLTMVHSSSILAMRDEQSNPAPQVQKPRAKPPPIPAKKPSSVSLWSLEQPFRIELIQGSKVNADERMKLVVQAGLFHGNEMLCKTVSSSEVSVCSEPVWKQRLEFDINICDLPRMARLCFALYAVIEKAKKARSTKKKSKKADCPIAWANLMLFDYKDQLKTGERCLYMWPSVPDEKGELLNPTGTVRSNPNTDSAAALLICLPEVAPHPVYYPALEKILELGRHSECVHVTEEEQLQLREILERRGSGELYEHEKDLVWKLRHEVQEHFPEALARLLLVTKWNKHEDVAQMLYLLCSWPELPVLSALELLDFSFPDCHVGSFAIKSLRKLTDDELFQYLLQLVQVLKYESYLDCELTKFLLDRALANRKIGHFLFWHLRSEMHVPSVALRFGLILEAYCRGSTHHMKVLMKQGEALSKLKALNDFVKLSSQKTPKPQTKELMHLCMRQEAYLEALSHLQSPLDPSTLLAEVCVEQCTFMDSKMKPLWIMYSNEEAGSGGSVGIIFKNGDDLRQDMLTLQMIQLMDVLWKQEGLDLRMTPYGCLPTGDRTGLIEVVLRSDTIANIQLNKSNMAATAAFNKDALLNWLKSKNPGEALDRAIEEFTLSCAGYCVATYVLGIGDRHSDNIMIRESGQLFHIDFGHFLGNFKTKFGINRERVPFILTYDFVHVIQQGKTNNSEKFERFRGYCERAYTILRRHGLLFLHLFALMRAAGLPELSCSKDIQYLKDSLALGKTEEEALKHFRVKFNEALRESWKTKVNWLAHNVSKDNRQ

[2] = target: Phosphatidylinositol 4,5-bisphosphate 3-kinase catalytic subunit gamma isoform (Homo sapiens, UniProt P48736); test: Inhibition of PI3Kgamma (unknown origin) by biochemical Alphascreen assay
[3] = target: Phosphatidylinositol 4,5-bisphosphate 3-kinase catalytic subunit beta isoform (Homo sapiens, UniProt P42338); test: Inhibition of PI3Kbeta (unknown origin) by biochemical Alphascreen assay
[4] = target: Phosphatidylinositol 4,5-bisphosphate 3-kinase catalytic subunit alpha isoform (Homo sapiens, UniProt P42336); test: Inhibition of PI3Kalpha (unknown origin) by biochemical Alphascreen assay
[5] = target: T1, Phosphatidylinositol 4,5-bisphosphate 3-kinase catalytic subunit delta isoform; test: Inhibition of PI3Kdelta (unknown origin) assessed as inhibition of AKT phosphorylation by cell-based HTRF assay
[6] = Clearance in Sprague-Dawley rat at 0.5 mg/kg, iv and 2 to 10 mg/kg, po; format: ADME, organism-based; conditions: in vivo
In short: (§1)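 Male Sprague-Dawley rats, n=3. Compounds formulated for iv dosing at 0.5 mg/kg or oral dosing at 2-10 mg/kg.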

[7] = Metabolic stability assessed as glutathione adduct formation of SO2Me after 30 mins; format: ADME; conditions: 0.5 h
[8] = Oral bioavailability in Sprague-Dawley rat at 2 to 10 mg/kg; format: ADME, organism-based; conditions: in vivo; in short: as §1

Phosphatidylinositol 4,5-bisphosphate 3-kinase catalytic subunit alpha isoform, sequence (P42336 whole entry, canonical isoform): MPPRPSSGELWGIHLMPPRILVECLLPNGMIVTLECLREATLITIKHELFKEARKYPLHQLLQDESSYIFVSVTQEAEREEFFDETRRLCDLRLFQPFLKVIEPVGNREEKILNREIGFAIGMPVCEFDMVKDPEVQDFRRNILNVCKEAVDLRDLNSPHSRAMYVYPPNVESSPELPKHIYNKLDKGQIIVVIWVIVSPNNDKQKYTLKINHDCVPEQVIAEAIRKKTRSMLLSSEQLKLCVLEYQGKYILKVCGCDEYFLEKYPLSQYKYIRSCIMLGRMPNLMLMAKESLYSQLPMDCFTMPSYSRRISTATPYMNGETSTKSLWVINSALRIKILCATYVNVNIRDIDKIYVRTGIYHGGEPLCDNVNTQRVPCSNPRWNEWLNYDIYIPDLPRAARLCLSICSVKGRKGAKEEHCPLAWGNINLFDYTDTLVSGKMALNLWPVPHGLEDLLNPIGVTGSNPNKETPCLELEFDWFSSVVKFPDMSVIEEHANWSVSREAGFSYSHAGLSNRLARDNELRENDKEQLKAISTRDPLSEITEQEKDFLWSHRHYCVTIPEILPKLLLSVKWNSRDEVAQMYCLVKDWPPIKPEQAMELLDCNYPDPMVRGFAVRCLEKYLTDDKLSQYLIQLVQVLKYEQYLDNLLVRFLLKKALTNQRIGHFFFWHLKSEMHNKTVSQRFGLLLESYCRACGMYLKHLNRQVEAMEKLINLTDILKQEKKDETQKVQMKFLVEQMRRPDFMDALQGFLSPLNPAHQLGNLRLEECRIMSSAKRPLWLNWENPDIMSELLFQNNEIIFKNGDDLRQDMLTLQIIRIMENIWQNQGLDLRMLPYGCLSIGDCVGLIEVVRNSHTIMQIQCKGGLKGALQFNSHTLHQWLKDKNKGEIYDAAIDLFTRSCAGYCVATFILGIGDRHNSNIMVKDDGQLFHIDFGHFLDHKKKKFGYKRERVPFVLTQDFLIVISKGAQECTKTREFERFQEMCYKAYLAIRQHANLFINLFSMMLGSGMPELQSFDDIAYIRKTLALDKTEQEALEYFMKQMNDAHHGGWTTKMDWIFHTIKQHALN
Phosphatidylinositol 4,5-bisphosphate 3-kinase catalytic subunit beta isoform, sequence (P42338 whole entry, canonical isoform): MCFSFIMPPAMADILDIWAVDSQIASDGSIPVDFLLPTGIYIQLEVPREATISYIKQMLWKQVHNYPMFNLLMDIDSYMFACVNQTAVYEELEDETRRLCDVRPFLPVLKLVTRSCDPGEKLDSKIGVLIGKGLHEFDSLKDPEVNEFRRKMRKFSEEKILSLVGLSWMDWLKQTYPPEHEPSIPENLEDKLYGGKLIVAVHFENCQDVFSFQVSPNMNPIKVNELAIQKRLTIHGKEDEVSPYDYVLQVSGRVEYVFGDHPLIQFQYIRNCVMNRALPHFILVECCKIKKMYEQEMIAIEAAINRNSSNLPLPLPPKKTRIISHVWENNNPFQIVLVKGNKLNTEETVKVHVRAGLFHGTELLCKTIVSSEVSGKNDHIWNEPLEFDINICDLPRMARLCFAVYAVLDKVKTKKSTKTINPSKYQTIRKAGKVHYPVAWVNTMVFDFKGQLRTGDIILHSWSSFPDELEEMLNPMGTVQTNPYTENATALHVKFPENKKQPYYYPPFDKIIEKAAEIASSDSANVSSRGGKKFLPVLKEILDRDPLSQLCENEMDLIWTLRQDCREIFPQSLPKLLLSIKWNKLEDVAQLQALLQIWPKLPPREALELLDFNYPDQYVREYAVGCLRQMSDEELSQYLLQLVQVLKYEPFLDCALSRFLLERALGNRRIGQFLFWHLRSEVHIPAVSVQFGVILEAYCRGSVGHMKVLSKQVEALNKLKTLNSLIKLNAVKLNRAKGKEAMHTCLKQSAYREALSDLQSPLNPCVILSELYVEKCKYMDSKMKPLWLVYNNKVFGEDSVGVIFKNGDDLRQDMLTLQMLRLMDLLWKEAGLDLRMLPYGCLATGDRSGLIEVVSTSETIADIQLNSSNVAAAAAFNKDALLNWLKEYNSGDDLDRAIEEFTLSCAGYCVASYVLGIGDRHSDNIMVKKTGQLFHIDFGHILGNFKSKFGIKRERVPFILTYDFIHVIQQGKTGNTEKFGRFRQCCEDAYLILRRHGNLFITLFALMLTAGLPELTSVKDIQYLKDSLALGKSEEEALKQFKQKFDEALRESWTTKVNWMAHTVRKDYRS
Phosphatidylinositol 4,5-bisphosphate 3-kinase catalytic subunit gamma isoform, sequence (P48736 whole entry, canonical isoform): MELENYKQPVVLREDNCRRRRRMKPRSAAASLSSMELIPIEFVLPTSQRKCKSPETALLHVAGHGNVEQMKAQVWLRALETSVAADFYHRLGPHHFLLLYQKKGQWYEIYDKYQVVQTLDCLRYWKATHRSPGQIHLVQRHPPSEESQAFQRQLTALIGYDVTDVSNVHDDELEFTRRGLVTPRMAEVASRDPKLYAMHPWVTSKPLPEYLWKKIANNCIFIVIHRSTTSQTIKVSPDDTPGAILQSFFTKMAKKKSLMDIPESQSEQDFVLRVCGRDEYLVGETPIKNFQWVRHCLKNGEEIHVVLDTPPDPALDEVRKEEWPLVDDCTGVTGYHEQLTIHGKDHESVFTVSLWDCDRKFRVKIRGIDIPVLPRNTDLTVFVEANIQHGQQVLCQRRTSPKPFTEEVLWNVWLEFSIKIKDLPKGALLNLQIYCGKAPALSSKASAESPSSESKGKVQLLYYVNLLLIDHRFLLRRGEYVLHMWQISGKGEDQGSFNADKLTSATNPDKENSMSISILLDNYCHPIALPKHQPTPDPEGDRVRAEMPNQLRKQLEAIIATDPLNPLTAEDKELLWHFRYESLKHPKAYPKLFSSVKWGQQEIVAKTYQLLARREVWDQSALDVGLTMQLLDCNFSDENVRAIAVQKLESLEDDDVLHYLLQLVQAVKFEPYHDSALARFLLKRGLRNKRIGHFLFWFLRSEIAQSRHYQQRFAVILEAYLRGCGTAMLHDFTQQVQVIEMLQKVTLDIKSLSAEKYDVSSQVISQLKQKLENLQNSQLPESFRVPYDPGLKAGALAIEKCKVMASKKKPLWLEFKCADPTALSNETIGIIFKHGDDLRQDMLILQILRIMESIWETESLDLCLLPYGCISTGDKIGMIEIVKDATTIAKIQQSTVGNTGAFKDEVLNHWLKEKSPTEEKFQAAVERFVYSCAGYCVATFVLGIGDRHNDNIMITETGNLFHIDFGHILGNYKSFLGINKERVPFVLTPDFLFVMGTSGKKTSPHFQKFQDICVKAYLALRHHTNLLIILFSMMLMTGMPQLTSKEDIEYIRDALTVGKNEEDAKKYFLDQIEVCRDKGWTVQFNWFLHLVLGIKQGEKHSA

Compound	pIC50 [1]	pIC50 [2]	pIC50 [3]	pIC50 [4]	pIC50 [5]	clearance [6] [mL/min/kg]	Stability [7]	bioavailability [8] [%]
C[C@H](Nc1ncnc(N)c1C#N)c1nc2ccc(F)cc2c(NCCS(C)(=O)=O)c1-c1ccccc1	9.70	7.72	6.30	6.05	9.30	–	–	–
COCc1c(-c2ccccn2)c([C@H](C)Nc2ncnc(N)c2C#N)nc2ccc(F)cc12	7.80	5.31	5.39	–	8.51	–	–	–
C[C@H](Nc1ncnc(N)c1C#N)c1nc2ccc(F)cc2c(S(C)(=O)=O)c1-c1ccccc1	9.15	6.66	6.29	6.04	10.00	167	Unstable	–
COc1c(-c2ccccc2)c([C@H](C)Nc2ncnc(N)c2C#N)nc2ccc(F)cc12	8.92	7.96	8.09	6.38	9.10	–	–	–
C[C@H](Nc1ncnc(N)c1C#N)c1nc2ccc(F)cc2c([S+]([O-])CCO)c1-c1ccccc1 (some centres not stated)	8.60	6.42	6.80	6.21	–	–	–	–
COCCNc1c(-c2ccccc2)c([C@H](C)Nc2ncnc(N)c2C#N)nc2ccc(F)cc12	9.22	7.89	6.38	5.97	8.62	–	–	–
C[C@H](Nc1ncnc(N)c1C#N)c1nc2ccc(F)cc2c(NCCN(C)C)c1-c1ccccc1	8.77	5.80	5.30	5.80	–	–	–	–
C[C@H](Nc1ncnc(N)c1C#N)c1nc2ccc(F)cc2c(N2CC(O)C2)c1-c1ccccn1	7.74	6.29	6.55	5.92	8.85	–	–	–
C[C@H](Nc1ncnc(N)c1C#N)c1nc2ccc(F)cc2c(N2CCOCC2)c1-c1ccccn1	8.92	6.70	7.10	6.08	8.92	–	–	–
C[C@H](Nc1ncnc(N)c1C#N)c1nc2ccc(F)cc2c(-c2ccccn2)c1-c1ccccn1	–	–	–	–	–	0.95	–	51
Cc1cccnc1-c1c(-c2ccccn2)c([C@H](C)Nc2ncnc(N)c2C#N)nc2ccc(F)cc12	7.82	< 4.70	< 4.70	< 4.70	–	3.5	–	–
CC(Nc1ncnc(N)c1C#N)c1nc2ccc(F)cc2c(O)c1-c1ccccc1 (racemic)	7.80	6.68	< 4.70	< 4.70	8.55	11.7	–	15
CC(Nc1ncnc(N)c1C#N)c1nc2ccc(F)cc2c(NCCO)c1-c1ccccc1 (racemic)	9.40	6.92	6.34	5.92	8.51	–	–	–
CC(Nc1ncnc(N)c1C#N)c1nc2ccc(F)cc2cc1-c1ccccn1 (racemic)	8.06	5.96	< 4.70	< 4.70	–	–	–	–
CC(Nc1ncnc(N)c1C#N)c1nc2ccc(F)cc2c(Cl)c1-c1ccccn1 (racemic)	8.40	6.60	6.64	5.86	7.96	–	–	–
CC(Nc1ncnc(N)c1C#N)c1nc2ccc(F)cc2c(N(C)C)c1-c1ccccn1 (racemic)	8.85	6.54	6.15	5.94	8.44	–	–	–
CC(Nc1ncnc(N)c1C#N)c1nc2ccc(F)cc2c(C#N)c1-c1ccccn1 (racemic)	8.08	5.85	6.62	5.36	7.92	–	–	–
